# proKLK7 act: activators of human kallikrein-7 zymogen; activation, % at 7 µM; actives 0.9% (n = 370,000); AID 652039; purified proKLK7, EDANS-DABCYL substrate fluorescence; 100% is mature enzyme control, 0% vehicle;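 active means activation above the mean of all tested compounds plus 3 SD, computed per campaign excluding outliers beyond control limits, cut at about 13% in these data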
# NR2E3 ag-1: NR2E3 (human) agonism. AID 2300. Q9Y5X4. actives 0.12% (n = 320,000). inhibition of corepressor binding, % at 4.78 µM. GST-NR2E3/biotin-RetCOR TR-FRET, 1536-well;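 active means percent inhibition above the cutoff of mean plus 3 SD of all tested compounds, set per screening campaign, cut at about 20% in these data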;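 further: 0% = DMSO wells and 100% = biotin wells as full block of FRET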
#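 Material: NR2E3–RetCOR corepressor complex | Quantity: 1.35 nM GST-tagged NR2E3 final | Schedule: 5 h at 4 °C | Replication: Singlicate compound wells | Reagent: RetCOR corepressor, biotinylated, 7 nM | Controls: Biotin wells as high control, 0.6% DMSO wells as low control | Signal: TR-FRET, Eu(K)-anti-GST donor, streptavidin-D2 acceptor, ex 340, em 617/671 nm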
# ADAM10 inh: inhibitors of human ADAM10. O14672. recombinant ADAM10, EDANS/DABCYL FRET peptide cleavage, 3 h. inhibition, % at 7 µM. actives 0.62% (n = 370,000). AID 720582;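 active means inhibition above a per-campaign cutoff equal to the mean of compounds falling between control-based bounds plus 3 SD, cut at about 20% in these data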;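 further: 0% = DMSO wells while the 100% control is not disclosed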
# Target sequence (O14672 214-748 limits assumed): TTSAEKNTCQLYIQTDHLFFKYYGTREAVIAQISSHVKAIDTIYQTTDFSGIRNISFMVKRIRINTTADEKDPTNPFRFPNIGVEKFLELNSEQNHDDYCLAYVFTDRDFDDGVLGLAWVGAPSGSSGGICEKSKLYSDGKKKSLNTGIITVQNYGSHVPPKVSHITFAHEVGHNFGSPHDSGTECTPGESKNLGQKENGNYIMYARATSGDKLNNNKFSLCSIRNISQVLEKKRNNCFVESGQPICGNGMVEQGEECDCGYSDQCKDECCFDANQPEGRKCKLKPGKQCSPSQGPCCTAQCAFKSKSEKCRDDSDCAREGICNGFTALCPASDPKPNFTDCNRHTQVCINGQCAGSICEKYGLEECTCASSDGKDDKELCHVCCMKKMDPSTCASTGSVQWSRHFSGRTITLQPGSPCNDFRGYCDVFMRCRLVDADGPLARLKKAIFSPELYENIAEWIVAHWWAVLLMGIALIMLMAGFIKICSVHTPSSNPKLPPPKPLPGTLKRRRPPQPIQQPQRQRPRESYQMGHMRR
# JMJD2C inh: blocks human GASC-1 demethylase activity. inhibition, % at 2.35 µM. actives 0.069% (n = 330,000). AID 2099. GST-JMJD2C(1-420) H3K9me3 demethylation, DELFIA europium. Q9H3R0;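 active means more than half of a compound's replicate wells show inhibition beyond 50%, single wells judged on their own value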;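 further: signal counts dimethyl H3K9 product captured on neutravidin plate; 0% = median of DMSO wells and 100% = 0.3 times that DMSO median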
# NR2E3 ag-2: activates human NR2E3 receptor; Q9Y5X4; CHO-S Gal4-NCOR/VP16-NR2E3 two-hybrid, luciferase; inhibition of corepressor binding, % at 3.98 µM; actives 0.35% (n = 360,000);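 active means inhibition above the mean of all tested compounds plus 3 SD, cut at about 70% in these data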;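 further: 0% = DMSO with NR2E3 transfected cells and 100% = cells lacking NR2E3 construct; higher means lower luciferase signal from less NR2E3 corepressor binding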
# ADAM17 inh: inhibitors of human ADAM17. recombinant ADAM17, EDANS/DABCYL FRET peptide cleavage. inhibition, % at 6.95 µM. actives 0.83% (n = 370,000). P78536;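 active means inhibition above the mean of compounds lying between control limits plus 3 SD, set per campaign, cut at about 8.5% in these data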;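 further: 0% = DMSO-only wells as the low control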
# NR2E3 ag conf: NR2E3 agonism confirmed in two-hybrid assay; shares compounds with NR2E3 ag-2; CHO-S mammalian two-hybrid NR2E3-NCOR, luciferase luminescence; inhibition, % at 3.98 µM; actives 51% (n = 2,300); AID 624378;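 active means average inhibition above a cutoff equal to the mean inhibition of all tested compounds plus one SD, cut at about 70% in these data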;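 further: 0% = DMSO in NR2E3 cells and 100% = DMSO in cells lacking NR2E3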
# VP16 counter: GAL4-VP16 reporter inhibition in NR2E3 agonist counterscreen; actives 29% (n = 2,300); AID 624379; CHO-S GAL4-VP16 luciferase reporter, luminescence; inhibition, % at 3.98 µM; shares compounds with NR2E3 ag-2;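 active means mean inhibition above a cutoff equal to the average over all tested compounds plus one standard deviation, cut at about 70% in these data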;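 further: luciferase from a UAS reporter driven by GAL4-VP16 transactivation; 0% = DMSO with VP16-transfected cells and 100% = DMSO with cells lacking VP16; higher means less reporter light so more repression of VP16 activity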
# Active calls of the source: *; i = inactive; . = no result given. Hits are enriched below; roughly 2.5% of the tested compounds scored in any of these assays.
SMILES,proKLK7 act,NR2E3 ag-1,ADAM10 inh,JMJD2C inh,NR2E3 ag-2,ADAM17 inh,NR2E3 ag conf,VP16 counter
CC(=O)N1CCc2c(sc(NC(=O)c3ccc([N+](=O)[O-])o3)c2C(N)=O)C1,0.5,.,0.1,.,79.1*,3.6,15.3,26.3
COCCNc1nc(Oc2cncc(Cl)c2)c2sccc2n1,-0.3,.,-48.0,.,-32.1,-13.5,.,.
C=CCn1c(SCC(=O)Nc2sccc2C(N)=O)nc2ccc(Cl)cc2c1=O,-0.3,-1.4,5.3,0.7,69.5,0.1,35.3,50.2
COc1ccc(NC(=O)N(C)C[C@H]2Oc3ccc(NS(=O)(=O)c4cn(C)cn4)cc3C(=O)N([C@H](C)CO)C[C@@H]2C)cc1,-0.6,.,-5.2,.,2.5,-2.3,.,.
Cc1ccc(S(=O)(=O)N2C[C@H]3N(C(=O)OC(C)C)N(C(=O)OC(C)C)C[C@H](OC(=O)NCC4CCCCC4)[C@@]3(O)C2)cc1,.,.,.,.,57.1,.,70.5*,45.1
CC(CC(=O)Nc1ccc2c(c1)c(=O)n(C)n2Cc1ccc(Cl)cc1)C(F)(F)F (stereo unspecified),11.1,.,i,.,25.0,-401.6,.,.
COc1ccc(CNC(=O)CC(C)c2ccccc2)cc1 (stereo unspecified),-0.4,-3.5,-12.6,4.2,-16.1,-7.5,.,.
CCC(Sc1nc(C)cc(=O)[nH]1)C(=O)Nc1sc2c(c1C#N)CCCC2 (stereo unspecified),-0.2,0.7,-5.2,2.2,88.1*,3.9,76.3*,52.8
COc1ccccc1CNc1nc(NCc2ccc3occc3c2)c2sccc2n1,-1.2,.,1.1,.,69.0,3.3,53.5,64.2
O=C(CSc1cccc[n+]1[O-])c1cc2ccccc2o1,.,1.9,.,-12.3,77.9*,.,-22.2,-15.6
O=C(NC1CCCC1)c1cc(COc2ccc3ncccc3c2)on1,.,-2.1,.,-3.4,95.3*,.,94.6*,84.5*
Cc1ccc(-c2nc(CSCC(=O)N3CCN(c4ccccn4)CC3)c(C)o2)cc1,0.1,-0.4,-11.4,6.2,82.8*,0.8,87.3*,76.4*
C=CCn1c(O)c(N=NC(=S)Nc2ccccc2F)c2ccccc21,-0.1,4.3,12.7,5.8,86.2*,6.3,22.8,32.5
C=C1C(=O)C23C(O)C1CCC2C12CCCC(C)(COC(C)=O)C1C(O)C3(O)OC2 (stereo unspecified),-0.2,.,-7.2,.,91.2*,-1.6,-5.8,-33.9
CCOc1cc(CNc2ccc3c(c2)OCCO3)cc(Br)c1OCC,0.8,1.4,8.1,6.4,57.5,1.3,-6.2,-9.2
CN(C)S(=O)(=O)N1CCC(Oc2cccc(C(=O)NC3CCCCCC3)c2)CC1,0.7,-2.8,2.5,-2.8,90.9*,0.4,60.4,53.7
N#Cc1c(NC(=O)CSc2nc(N)cc(=O)[nH]2)sc2c1CCCCCC2,0.4,-0.3,-5.4,1.3,69.5,-3.0,35.5,45.0
O=C(Nc1ccc(SC(F)F)cc1)C12CCC(CC1)C2,0.4,2.2,-9.7,-1.2,-30.2,2.8,.,.
O=C(NCc1c(F)cccc1F)c1cc(COc2c(F)cccc2F)on1,0.8,3.0,0.9,-4.1,88.6*,2.0,-27.5,-48.9
Cc1cc(C(=O)C(C)OC(=O)c2cnccn2)c(C)n1-c1ccccc1 (stereo unspecified),0.5,-0.9,-6.5,20.5,-32.4,0.4,.,.
CC(C)(C)OC(=O)NCCC(=O)Oc1ccc2ccc(=O)oc2c1,.,0.7,.,-4.2,-16.5,.,.,.
CC(C)C(NC(=O)C(C)N1C(=O)c2ccccc2C1=O)c1ccccc1 (stereo unspecified),-0.5,1.7,7.7,-9.4,-5.5,0.6,.,.
COc1cccc(C(C)(O)c2nc(-c3cc4ccccc4o3)cs2)c1 (stereo unspecified),0.1,.,9.8,.,79.0*,3.6,92.8*,72.2*
CCCCCCCCCCCCCCCC[n+]1cccc2ccccc21,-0.2,-0.1,9.5,0.5,24.3,-0.2,.,.
COc1ccc(OC)c(NC(=O)c2nnn(Cc3ccccc3C)c2N)c1,-9.8,0.7,27.0*,4.9,69.0,7.0,80.2*,23.5
